Compounds with a hit are over-represented: about 3.7% of the library has one in this group of screens.
EP2 mod = EP2 receptor (human) modulation; P43116; EP2-expressing cells, cAMP HTRF FRET, PGE2 co-stimulation; induction, % at 25 µM; hit rate 0.83% among 260,000; AID 940;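 active = compounds whose cAMP rise, as percent of the full-agonist control response, exceeds 60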;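 note: rat C6 glioma line stably carrying human EP2 under a CMV promoter; the protocol text gives 20 µM as final concentration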
OX1R antag-1 = OX1R (human) antagonism; OX1R-expressing cells, FRET antagonist read-out; inhibition, % at 6.6 µM; hit rate 1.8% among 330,000; in the data active = inhibition mostly above about 38%, no sharp cut-off; inactive = mostly below about 40%
Target sequence (O43613 whole entry, looked up): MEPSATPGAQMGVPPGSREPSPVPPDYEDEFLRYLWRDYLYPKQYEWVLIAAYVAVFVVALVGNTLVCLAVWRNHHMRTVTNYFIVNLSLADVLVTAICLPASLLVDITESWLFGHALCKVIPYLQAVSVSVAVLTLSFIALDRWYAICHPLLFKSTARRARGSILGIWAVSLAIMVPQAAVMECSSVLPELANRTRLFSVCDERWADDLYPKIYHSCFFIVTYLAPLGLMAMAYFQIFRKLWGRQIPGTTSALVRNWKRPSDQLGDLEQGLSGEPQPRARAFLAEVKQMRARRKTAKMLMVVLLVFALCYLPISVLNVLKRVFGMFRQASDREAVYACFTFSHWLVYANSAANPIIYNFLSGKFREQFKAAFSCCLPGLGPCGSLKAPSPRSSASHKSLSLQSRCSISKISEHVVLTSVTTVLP
CHO parental Ca = counter-screen: ATP calcium response change in parental CHO cells; parental CHO-K1, ATP-induced calcium, Fluo-8 fluorescence; inhibition, % at 5.6 µM; hit rate 0.63% among 330,000;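 active = inhibition above that plate's mean sample inhibition plus 3 SD, cut at about 26% in these data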
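Assay system: untransfected parental CHO cell line. Also added: ATP agonist challenge. Dosing: one dose, 5.6 µM nominal. Measured by: Fluo-8 fluorescence. Read-out: % inhibition. Benchmarks: ATP wells versus no-ATP DMSO wells. Repeats: no replicates.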
PGE2 EP2 inh = blocks the human prostaglandin E2 receptor EP2. P43116. C6 glioma cells expressing human EP2, cAMP TR-FRET; cells stimulated with saturating PGE2. inhibition, % at 25 µM. hit rate 0.52% among 260,000;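 active = percent inhibition above 40 after rounding to a whole number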;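 note: rat C6 glioma host cells with rolipram phosphodiesterase inhibitor present; the protocol text gives 20 µM as final concentration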
GPR7 antag = antagonists of human GPR7 (neuropeptides B/W receptor 1); P48145; GPR7-expressing cells, fluorescence antagonist assay; inhibition, % at 4.4 µM; hit rate 1.1% among 290,000; AID 1861; in the data active = inhibition above about 16%, passing the limit was not always enough;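 note: cells stimulated with the agonist NPW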
Target sequence (P48145 whole entry, looked up): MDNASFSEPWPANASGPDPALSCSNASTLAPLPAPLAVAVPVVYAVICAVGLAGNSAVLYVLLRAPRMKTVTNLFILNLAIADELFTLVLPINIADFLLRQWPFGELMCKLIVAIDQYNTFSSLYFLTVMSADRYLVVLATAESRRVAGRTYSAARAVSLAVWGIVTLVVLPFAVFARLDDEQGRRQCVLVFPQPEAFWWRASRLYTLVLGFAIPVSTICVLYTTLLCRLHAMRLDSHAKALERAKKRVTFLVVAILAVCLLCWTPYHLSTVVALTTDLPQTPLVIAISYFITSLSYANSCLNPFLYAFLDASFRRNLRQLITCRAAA
OX1R antag-2 = human HCRTR1 antagonism; inhibition, % at 5 µM; CHO/OX1R cells, Fluo-8 calcium fluorescence, orexin A; hit rate 0.43% among 330,000; O43613; AID 434989;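 active = inhibition above its plate's threshold, mean inhibition of all tested compounds on the plate plus 3 SD, cut at about 37% in these data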
Of the large screens only hits and unclear results are named; the others gave an inactive call.

COc1ccc(-c2nc3ccccc3c(C(=O)Nc3ccc(S(=O)(=O)Nc4cc(C)on4)cc3)c2C)cc1	none
Cc1ccc(S(=O)(=O)N=Nc2c(O)[nH]c3cc(O)c(C(=O)O)cc23)cc1	PGE2 EP2 inh 41 (no result: OX1R antag-1, CHO parental Ca, GPR7 antag, OX1R antag-2)
CC1(C)C(=O)Nc2ccccc2N1C(=O)COC(=O)c1ccc([N+](=O)[O-])o1	none (no result: EP2 mod, PGE2 EP2 inh, GPR7 antag)
CCOc1ccc(Nc2oc(-c3cccs3)nc2C#N)cc1	OX1R antag-1 57
Cc1cc(N/N=C/c2ccc(O)cc2O)nc(-c2ccccc2O)n1	PGE2 EP2 inh 80
CCCCNC(=S)Nc1ccc(C(F)(F)F)cc1	CHO parental Ca 71.5
CC1CCN(C(=O)c2ccc(SCc3ccccc3F)c([N+](=O)[O-])c2)CC1	none
Cn1c(=O)c2c(nc(NCCN3CCOCC3)n2C)n(C)c1=O	none (no result: OX1R antag-1, CHO parental Ca, GPR7 antag, OX1R antag-2)
O=C(Nc1cccc(-c2cn3ccccc3n2)c1)c1ccccc1	OX1R antag-1 52.9
COc1cc(/C=N/NC(N)=S)cc(Br)c1OCc1ccccc1F	none
COCCNC(=O)C(c1ccc(C)cc1)N(Cc1ccco1)C(=O)CCC(=O)Nc1ccccn1 (stereo unspecified)	OX1R antag-1 56 (no result: EP2 mod, PGE2 EP2 inh)
Oc1ccc(CCNc2ncnc3ccc(Cl)cc23)cc1	OX1R antag-1 86, CHO parental Ca 72, OX1R antag-2 43 (no result: EP2 mod, PGE2 EP2 inh)
COc1ccccc1-c1cc2nc(C)cc(C)n2n1	OX1R antag-1 62
COCc1nnc(NC(=O)CCC2CCCCC2)s1	none
C/C(=N\NC(=O)c1ccc(C)cc1C)c1ccc2c(c1)Nc1ccccc1S2	PGE2 EP2 inh 43
Cc1c(C(=O)OCc2nc3ccsc3c(=O)[nH]2)oc2ccccc12	OX1R antag-1 49 (no result: EP2 mod, PGE2 EP2 inh, GPR7 antag)
NC(=O)c1oc2ccccc2c1NC(=O)c1nc2ccccc2s1	none
COc1ccc(CN(CCC(C)C)S(=O)(=O)c2ccccc2Br)c(OC)c1	OX1R antag-1 38 (no result: EP2 mod, PGE2 EP2 inh, GPR7 antag)
Cc1sc(NC(=O)c2ccc(F)cc2)c(CN2CCCCCC2)c1C	none
CCN(CC)CCC(=O)Nc1cccc2c1C(=O)c1ccccc1C2=O	OX1R antag-1 74
O=C(c1ccccc1F)N1N=C(c2ccco2)CC1c1ccco1 (stereo unspecified)	none (no result: OX1R antag-1, CHO parental Ca, GPR7 antag, OX1R antag-2)
Cc1cc(=O)[nH]c(=O)n1Cc1ccccc1	none
CN(C)c1ccc(-c2nnc(-c3ccccc3F)o2)cc1	OX1R antag-1 51 (no result: EP2 mod, PGE2 EP2 inh)
CC(C)(CO)NC(=O)c1cc(-c2ccccc2)on1	none (no result: OX1R antag-1, CHO parental Ca, GPR7 antag, OX1R antag-2)
Cc1onc(-c2c(Cl)cccc2Cl)c1C(=O)N1CCOCC1	none (no result: EP2 mod, PGE2 EP2 inh)
O=S(=O)(Nc1ccc2cn[nH]c2c1)c1ccc(Cl)cc1	none (no result: EP2 mod, PGE2 EP2 inh)
CCC(C)(C(=O)NC1CCCC1)N(C(=O)CNC(C)=O)c1ccccc1 (stereo unspecified)	GPR7 antag 19
Cc1nc(-c2ccc(S(=O)(=O)N3CCCCCC3)cc2)cs1	none
O=C(N1CCOCC1)C1(c2ccccc2)CCCCC1	none
Cc1nn(-c2ccccc2)c(Cl)c1/C=N/NC(=O)c1ccco1	OX1R antag-1 44.8
CCn1c(=NC(=O)CCS(=O)(=O)c2ccccc2)sc2cccc(OC)c21	CHO parental Ca 56 (no result: EP2 mod, PGE2 EP2 inh)
O=C(CNC1CCCCCC1)Nc1ccccc1N1CCCCC1	none
O=C(Nc1cccc(S(=O)(=O)N2CCCCC2)c1)C1CCC1	none (no result: EP2 mod, PGE2 EP2 inh, GPR7 antag)
O=C(Nc1cccc2nsnc12)c1ccc(-c2ccc(Br)cc2)o1	none (no result: PGE2 EP2 inh)
Nc1ccc(N=Nc2c(S(=O)(=O)O)cc3ccccc3c2S(=O)(=O)O)cc1	PGE2 EP2 inh 41 (no result: OX1R antag-1, CHO parental Ca, GPR7 antag, OX1R antag-2)
Cc1ccc2nc(SCC(=O)Nc3cccc([N+](=O)[O-])c3)[nH]c2c1	OX1R antag-2 52.5
O=C(CCN1C(=O)S/C(=C\c2ccccc2)C1=O)N1CCOCC1	OX1R antag-1 56.5 (no result: EP2 mod)
C=CCC1(CC=C)CCCN1C(=O)c1cc(COc2ccc(C)nc2)on1	CHO parental Ca 52 (no result: EP2 mod, PGE2 EP2 inh)
Cc1cc(NC(=O)c2cccc3c2C(=O)N(C2CCCCC2)C3)ccc1Br	none (no result: EP2 mod, PGE2 EP2 inh)
CCOC(=O)N1CCN(c2ncnc3c2[nH]c2ccc(F)cc23)CC1	CHO parental Ca 47, OX1R antag-2 52
Cc1ccsc1/C=C1/SC(=O)N(CC(=O)N2CCOCC2)C1=O	none
O=c1[nH]cnc2c1sc1nc3c(c(-c4ccc(Cl)cc4)c12)CCC3	EP2 mod 61
COc1ccccc1N(CC(=O)Nc1ccccc1)S(=O)(=O)c1cccs1	none (no result: EP2 mod, PGE2 EP2 inh, GPR7 antag)
O=C(CCCc1nc(-c2ccc(Cl)cc2)no1)NC1CCCC1	CHO parental Ca 48.2 (no result: EP2 mod, PGE2 EP2 inh)
Cc1cccc(NC(=S)/N=C(\N)Nc2nc(C)c3ccc(C)cc3n2)c1	none
CCOC(=O)c1c(-c2ccc(CC)cc2)csc1N	EP2 mod 94 (no result: OX1R antag-1, CHO parental Ca, GPR7 antag, OX1R antag-2)
Cc1ccc([C@H]2C(C(=O)O)=CC[C@@H](c3ccc(Cl)c(Cl)c3)N2S(=O)(=O)c2ccc(C)cc2)cc1	none (no result: EP2 mod, PGE2 EP2 inh, GPR7 antag)
O=C(NNc1ccc([N+](=O)[O-])cc1)c1ccco1	none (no result: EP2 mod, PGE2 EP2 inh)
O=C(CSc1nc2ccccc2c(=O)n1NC(=O)Cc1ccccc1)NCc1ccccc1	OX1R antag-1 46.0
COC1=CC(=O)c2ccccc2C1=O	OX1R antag-1 92 (no result: EP2 mod, PGE2 EP2 inh, GPR7 antag)
COc1ccc(S(=O)(=O)N/N=C\c2ccc([N+](=O)[O-])o2)c(OC)c1	none (no result: EP2 mod, PGE2 EP2 inh)
COC(=O)C1=C(C)N(c2ccc(OC)c(OC)c2)C(=O)C1	none (no result: PGE2 EP2 inh)
O=C(C[n+]1ccc(C(=O)c2ccccc2)cc1)Nc1ccc(C(F)(F)F)cc1	none
O=C(COC(=O)[C@H](Cc1ccccc1)NC(=O)c1ccco1)Nc1ccccc1	none (no result: EP2 mod, PGE2 EP2 inh, GPR7 antag)
C=CCc1cc(CN2CCC(C(=O)c3cccnc3)CC2)cc(OC)c1OC	EP2 mod 72.0 (no result: OX1R antag-1, CHO parental Ca, GPR7 antag, OX1R antag-2)
NC(=O)[C@@H]1CCCNc2c(I)cc([N+](=O)[O-])cc2C(=O)N[C@@H](CCC(=O)O)C(=O)N[C@@H](CO)C(=O)N1	OX1R antag-1 67
O=C(CSc1nc2ccccc2c(=O)n1NC(=O)Cc1ccccc1)NCc1ccco1	none
Cc1ccc(OC(C)c2nnc(N)s2)cc1Cl (stereo unspecified)	none (no result: PGE2 EP2 inh)
O=C(c1ccccc1)c1ccc(OCC(O)CNCc2ccc(F)cc2)cc1 (stereo unspecified)	none (no result: EP2 mod, OX1R antag-1, CHO parental Ca, PGE2 EP2 inh, OX1R antag-2)
O=[N+]([O-])c1ccc(O)c2cccnc12	OX1R antag-1 66.5
CCOc1cc(/C=N/n2c(C)nnc2C)ccc1O	none
CCOc1ccc(OCCN2C(=O)NC(Cc3c[nH]c4ccccc34)C2=O)cc1 (stereo unspecified)	OX1R antag-1 43.0

Assay outcomes from PubChem BioAssay.
